Source: ChEMBL document CHEMBL3826889, “Symmetrical bis-tertiary amines as novel CXCR4 inhibitors” (2016)

Tests used:
[1] = molecular target: C-X-C chemokine receptor type 4 (Homo sapiens) (UniProt P61073); experiment: Displacement of biotinylated TN14003 from CXCR4 CXCL12 binding domain in human MDA-MB-231 cells preincubated for 10 mins followed by biotinylated TN14003 addition measured after 30 mins using streptavidin-conjugated rhodamine by fluorescence microscopic analysis; assay type: cell-based
Sequence of C-X-C chemokine receptor type 4 (Homo sapiens) (P61073 whole entry, the tested form may be a part): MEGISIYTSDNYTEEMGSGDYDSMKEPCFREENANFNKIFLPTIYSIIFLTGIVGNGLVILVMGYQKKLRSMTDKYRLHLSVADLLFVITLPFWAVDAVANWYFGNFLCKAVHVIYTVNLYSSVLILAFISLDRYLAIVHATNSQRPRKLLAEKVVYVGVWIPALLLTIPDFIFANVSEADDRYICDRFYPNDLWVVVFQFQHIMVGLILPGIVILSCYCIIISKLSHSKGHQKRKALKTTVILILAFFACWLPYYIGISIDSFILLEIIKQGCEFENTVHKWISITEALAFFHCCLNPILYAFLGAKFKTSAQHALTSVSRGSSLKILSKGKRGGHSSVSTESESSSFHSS
Outline: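 MDA-MB-231 cells, 2 × 10^4 per well, seeded 2 days prior. Compound at 1, 10, 100 or 1000 nM for 10 min at room temperature, then fixed in 4% ice-cold paraformaldehyde and rehydrated in PBS. Then 0.05 μg/mL biotinylated TN14003 for 30 min at RT, PBS washes, streptavidin-rhodamine (1:150) for 30 min at RT. Fluorescence microscopy. EC = lowest concentration giving significant fluorescence reduction vs control; semi-quantitative.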

[2] = tested on: MDA-MB-231; experiment: Inhibition of […]-induced invasion of human MDA-MB-231 cells at 100 nM after 22 hrs by hematoxylin/eosin-staining based matrigel assay; assay type: functional; conditions: MDA-MB-231, 22 h
Outline: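 Invasion chambers with Matrigel-coated 8 μm pore support. MDA-MB-231 cells treated with compound at 100 nM before seeding in the top chamber; CXCL12α at 200 ng/mL in the bottom chamber as chemoattractant. Incubation 22 h, humidified. Non-invading cells swabbed off; invaded cells fixed in methanol and H&E-stained, then counted to give percent invasion.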

[3] = tested on: Mus musculus; experiment: Antiinflammatory activity against carrageenan-induced paw edema in C57BL/6J mouse assessed as inhibition of edema volume at 300 ug/kg, ip daily administered 30 mins post carrageenan-challenge measured post 2 hrs of last injection; assay type: functional
Outline: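 Acute paw inflammation in female C57BL/6J mice: 50 μL λ-carrageenan (1% w/v in saline) injected s.c. into one hind paw, saline into the contralateral paw. Dosing i.p. daily from 30 min after challenge, in 10% DMSO / 90% of 45% (2-hydroxypropyl)-β-cyclodextrin in PBS; vehicle controls. Sacrifice at 74 h post-challenge, 2 h after last dose. Paw thickness by caliper; edema = injected minus contralateral. Suppression % vs vehicle group; 5 mice/group.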

| SMILES | EC [1] | inhibition at 0.1 µM [2] | inhibition in vivo at 0.3 mg/kg [3] |
| --- | --- | --- | --- |
| c1cc(CN2CCCCC2)ccc1CN1CCCCC1 | 10 nM | < 50% |  |
| c1cc(CN2CCOCC2)ccc1CN1CCOCC1 | > 1000 nM |  |  |
| CCN(Cc1ccccc1)Cc1ccc(CN(CC)Cc2ccccc2)cc1 | 1000 nM |  |  |
| c1cc(CN2CCCC2)ccc1CN1CCCC1 | 1000 nM |  |  |
| c1cc(CN2CCCNCCNCCCNCC2)ccc1CN1CCCNCCNCCCNCC1 [PLERIXAFOR] | 1000 nM | 62% |  |
| N=C(N)NCCC[C@@H]1NC(=O)[C@H](Cc2ccc(O)cc2)NC(=O)[C@H]2CCCN2C(=O)[C@@H](CCCCN)NC(=O)[C@@H](CCCCN)NC(=O)[C@H](CCCNC(=N)N)NC(=O)[C@H](Cc2ccc(O)cc2)NC(=O)[C@H](NC(=O)[C@@H](Cc2ccc3ccccc3c2)NC(=O)[C@H](CCCNC(=N)N)NC(=O)[C@@H](CCCNC(=N)N)NC(=O)c2ccc(F)cc2)CSSC[C@H](C(=O)N[C@H](CCCNC(=N)N)C(N)=O)NC(=O)[C@@H](CCCNC(N)=O)NC1=O (stereo in doubt) |  |  | 48% |
| c1ccc(CN(Cc2ccc(CN(Cc3ccccc3)CC3CC3)cc2)CC2CC2)cc1 | 1000 nM |  |  |
| CN(Cc1ccc(CN(C)c2ccc(F)cc2)cc1)c1ccc(F)cc1 | 100 nM | 66.4% |  |

More lines, main results first:

| EC [1] | SMILES | inhibition at 0.1 µM [2] | inhibition in vivo at 0.3 mg/kg [3] |
| --- | --- | --- | --- |
| > 1000 nM | CN(Cc1ccc(CN(C)Cc2cccc(F)c2)cc1)Cc1cccc(F)c1 |  |  |
| 10 nM | COc1cccc(CN(C)Cc2ccc(CN(C)Cc3cccc(OC)c3)cc2)c1 | < 50% |  |
| > 1000 nM | CN(Cc1ccncc1)Cc1ccc(CN(C)Cc2ccncc2)cc1 |  |  |
| > 1000 nM | CN(Cc1ccc(CN(C)Cc2ccccc2Cl)cc1)Cc1ccccc1Cl |  |  |
| > 1000 nM | CN(Cc1ccc(CN(C)Cc2ccccn2)cc1)Cc1ccccn1 |  |  |
| > 1000 nM | CN(Cc1ccc(CN(C)Cc2cccnc2)cc1)Cc1cccnc1 |  |  |
| 1000 nM | CN(Cc1ccc(CN(C)Cc2cccc(Cl)c2)cc1)Cc1cccc(Cl)c1 |  |  |
| 1000 nM | CN(Cc1ccc(CN(C)c2ccccc2)cc1)c1ccccc1 |  |  |
| > 1000 nM | CN(Cc1ccc(F)cc1)Cc1ccc(CN(C)Cc2ccc(F)cc2)cc1 |  |  |
| > 1000 nM | CN(Cc1ccc(CN(C)Cc2ccccc2F)cc1)Cc1ccccc1F |  |  |
